# ChEMBL document CHEMBL4680086, “Antiangiogenic Effect of (±)-Haloperidol Metabolite II Valproate Ester [(±)-MRJF22] in Human Microvascular Retinal Endothelial Cells” (J Med Chem, 2016)
# pIC50, pKi: −log10 of the molar value. Active and inactive are the calls of the source. The rule behind the calls is not given here.
# Key:
# [1] = test system: HREC; assay: Suppression of VEGF-A-induced angiogenesis in HREC assessed as reduction of the ramification number at 5 uM incubated for 24 hrs in presence of 2 uM sigma2 selective antagonist AC927 by Matrigel based tube formation assay; assay type: functional, tissue-based; settings: Homo sapiens
# Procedure, shortened: (§1)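 HREC were plated on Matrigel with VEGF-A stimulation. Emerging branch points (ramifications) from cell bodies were counted by phase-contrast imaging.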
# [2] = Suppression of VEGF-A-induced pro-angiogenesis in HREC assessed as alive cell number count at 5 uM incubated for 24 hrs by Trypan blue dye exclusion assay (reference value: 52%); assay type: functional, Homo sapiens
# [3] = Stability in pH 1.3 buffer by HPLC analysis; assay type: physicochemical
# Procedure, shortened: (§2)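 Chemical stability was tested at 37 °C in aqueous buffer at pH 1.3 (non-enzymatic simulated gastric fluid) or pH 7.4.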
# [4] = biological target: D(2) dopamine receptor (Rattus norvegicus, UniProt P61169); assay: Displacement of [3H]-spiperone from DRD2 in rat striatum by scintillation counting; assay type: tissue-based
# [5] = test system: HREC; assay: Cytotoxicity in HREC assessed as reduction in cell viability at 5 uM incubated for 72 hrs in presence of 1 uM sigma1 selective agonist (+)-pentazocine by MTT assay; assay type: functional; settings: Homo sapiens
# Procedure, shortened: (§3)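 HREC were co-incubated for 72 h with the test agent plus either the σ1 agonist (+)-pentazocine (1 μM) or the σ2 ligand AC927 (1 μM). Viability was read by MTT test.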
# [6] = Solubility in water incubated for 1 hr by HPLC analysis; assay type: physicochemical
# [7] = Cytotoxicity in HREC assessed as reduction in cell viability at 5 uM incubated for 24 hrs by MTT assay; assay type: functional, Homo sapiens
# Procedure, shortened: (§4)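 HREC viability measured by MTT test after compound exposure for 24, 48, 72 or 96 h, with concentrations up to 200 μM.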
# [8] = test system: HREC; assay: Effect on cell migration of in HREC at 5 uM incubated for 24 to 72 hrs by wound healing assay; assay type: functional; settings: Homo sapiens, time 24-72 hrs
# Procedure, shortened: (§5)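 A scratch wound was made in a confluent HREC monolayer, which was then kept in 1% FBS medium, either basal or with VEGF-A 80 ng/mL. (+)-Pentazocine (1 or 2 μM) was added where indicated. Wound-edge cell advancement was scored as a percentage at 24 and 72 h after the scratch.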
# [9] = Cytotoxicity in HREC assessed as reduction in cell viability incubated for 72 hrs by MTT assay; assay type: functional; settings: Homo sapiens; for pIC50: read-out: IC50; for IC50: read-out: pIC50 (converted)
# Procedure, shortened: (§6)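 HREC were exposed to the test agent for 24, 48, 72 or 96 h. Viability was measured by MTT, and IC50 values were derived for each time point.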
# [10] = (§7) Suppression of VEGF-A-induced cell migration in HREC assessed as crossing cells count at 5 uM incubated for 24 hrs by wound healing assay (reference value: 63%); assay type: functional, Homo sapiens
# [11] = Cytotoxicity in HREC assessed as reduction in cell viability incubated for 96 hrs by MTT assay; assay type: functional; settings: Homo sapiens; for pIC50: read-out: IC50; for IC50: read-out: pIC50 (converted); procedure, shortened: as §6
# [12] = Displacement of [3H]-DTG from sigma2 receptor in guinea pig brain membranes by scintillation counting; assay type: cell membranes, Cavia porcellus, Cell membrane
# [13] = test system: HREC; assay: Suppression of VEGF-A-induced cell migration in HREC assessed as effect on crossing cells count at 5 uM incubated for 24 to 72 hrs in presence of 1 to 2 uM sigma2 receptor antagonist AC927 by wound healing assay; assay type: functional; settings: Homo sapiens, time 24-72 hrs
# [14] = biological target: D(3) dopamine receptor (Rattus norvegicus, UniProt P19020); assay: Displacement of [3H]-7-OH-DPAT from DRD3 in rat olfactory tubercle by scintillation counting; assay type: tissue-based
# [15] = Cytotoxicity in HREC assessed as reduction in cell viability incubated for 24 hrs by MTT assay; assay type: functional; settings: Homo sapiens; for pIC50: read-out: IC50; for IC50: read-out: pIC50 (converted); procedure, shortened: as §4
# [16] = (§8) Cytotoxicity in HREC assessed as reduction in cell counts at 5 uM incubated for 24 hrs under basal conditions by Trypan blue dye exclusion assay; assay type: functional, Homo sapiens; set-up: scale not given: the % may be the effect or the level left
# Procedure, shortened: (§9)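 HRECs grown in medium with 1% FBS under basal conditions, no VEGF-A. Exposure 24 or 72 h. Read-out is the count of live cells excluding dye in a Trypan blue exclusion test.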
# [17] = Cytotoxicity in HREC assessed as reduction in cell viability incubated for 48 hrs by MTT assay; assay type: functional; settings: Homo sapiens; for pIC50: read-out: IC50; for IC50: read-out: pIC50 (converted); procedure, shortened: as §6
# [18] = Cytotoxicity in HREC assessed as reduction in cell viability at 5 uM incubated for 72 hrs in presence of 1 uM sigma2 receptor antagonist AC927 by MTT assay; assay type: functional, Homo sapiens
# Procedure, shortened: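 HRECs co-incubated with compound and the σ2 ligand AC927 (1 μM) for 72 h. Cell viability read by MTT test.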
# [19] = biological target: Histone deacetylase (Homo sapiens) (UniProt Q13547+O15379+Q9UBN7+Q92769+Q9UQL6+Q8WUI4+Q9BY41+Q96DB2+P56524+Q9UKV0+Q969S8); assay: Inhibition of HDAC in human HeLa cell extracts at 5 uM using fluorescently labeled HDAC substrate
# [20] = (§10) Cytotoxicity in HREC assessed as reduction in cell counts at 5 uM incubated for 72 hrs under basal conditions by Trypan blue dye exclusion assay; assay type: functional, Homo sapiens; set-up: scale not given: the % may be the effect or the level left; procedure, shortened: as §9
# [21] = Stability in rat plasma assessed as compound hydrolysis at 37 degC by HPLC analysis; assay type: ADME, cell-free
# Procedure, shortened: (§11)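 Compound was incubated in rat or human plasma, and ester hydrolysis was followed. The rate was expressed as the observed rate constant kobs.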
# [22] = Stability in pH 7.4 buffer by HPLC analysis; assay type: physicochemical; procedure, shortened: as §2
# [23] = test system: HREC; assay: Suppression of VEGF-A-induced angiogenesis in HREC assessed as reduction of the ramification number at 5 uM incubated for 24 hrs in presence of 2 uM sigma1 selective agonist (+)-pentazocine by Matrigel based tube formation assay; assay type: functional, tissue-based; settings: Homo sapiens; procedure, shortened: as §1
# [24] = test system: HREC; assay: Suppression of VEGF-A-induced cell migration in HREC assessed as effect on crossing cells count at 5 uM incubated for 24 to 72 hrs in presence of 1 to 2 uM sigma1 selective agonist (+)-pentazocine by wound healing assay; assay type: functional; settings: Homo sapiens, time 24-72 hrs; procedure, shortened: as §5
# [25] = Cytotoxicity in HREC assessed as reduction in cell viability at 5 uM incubated for 72 hrs by MTT assay; assay type: functional, Homo sapiens; procedure, shortened: as §4
# [26] = (§12) Suppression of VEGF-A-induced angiogenesis in HREC assessed as reduction of the ramification number at 5 uM incubated for 24 hrs by Matrigel based tube formation assay; assay type: functional, Homo sapiens; set-up: scale not given: the % may be the effect or the level left
# Procedure, shortened: (§13)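 HRECs plated on Matrigel in the presence of VEGF-A. Emerging branch points (ramification number) from tube formation were quantified by phase-contrast imaging.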
# [27] = biological target: Sigma non-opioid intracellular receptor 1 (Cavia porcellus, UniProt Q60492); assay: Displacement of [3H]-pentazocine from sigma1 receptor in guinea pig brain membranes by scintillation counting; assay type: cell membranes, Cell membrane
# [28] = Suppression of VEGF-A-induced pro-angiogenesis in HREC assessed as alive cell number count at 5 uM incubated for 72 hrs by Trypan blue dye exclusion assay (reference value: 42%); assay type: functional, Homo sapiens
# [29] = (§14) Suppression of VEGF-A-induced cell migration in HREC assessed as crossing cells count at 5 uM incubated for 72 hrs by wound healing assay (reference value: 26%); assay type: functional, Homo sapiens
# [30] = Stability in human plasma assessed as compound hydrolysis at 37 degC by HPLC analysis; assay type: ADME, cell-free; procedure, shortened: as §11
# [31] = test system: HREC; assay: as §7; assay type: functional; settings: Homo sapiens
# [32] = test system: HREC; assay: as §8; assay type: functional; settings: Homo sapiens; procedure, shortened: as §9
# [33] = test system: HREC; assay: as §10; assay type: functional; settings: Homo sapiens; procedure, shortened: as §9
# [34] = Cytotoxicity in HREC assessed as reduction in cell viability at 20 uM incubated for 72 hrs by MTT assay; assay type: functional, Homo sapiens; procedure, shortened: as §4
# [35] = Cytotoxicity in HREC assessed as reduction in cell viability at 200 uM incubated for 24 hrs by MTT assay; assay type: functional, Homo sapiens; procedure, shortened: as §4
# [36] = test system: HREC; assay: Cytotoxicity in HREC assessed as reduction in cell viability at 20 uM incubated for 72 hrs in presence of 1 uM sigma1 selective agonist (+)-pentazocine by MTT assay; assay type: functional; settings: Homo sapiens; procedure, shortened: as §3
# [37] = test system: HREC; assay: as §14; assay type: functional; settings: Homo sapiens
# [38] = test system: HREC; assay: Cytotoxicity in HREC assessed as reduction in cell viability at 20 uM incubated for 72 hrs in presence of 1 uM sigma2 receptor antagonist AC927 by MTT assay; assay type: functional; settings: Homo sapiens; procedure, shortened: as §3
# [39] = test system: HREC; assay: Cytotoxicity in HREC assessed as reduction in cell viability by MTT assay; assay type: functional; settings: Homo sapiens, TDE = time-dependent effect; procedure, shortened: as §6
# [40] = test system: HREC; assay: Suppression of VEGF-A-induced cell migration in HREC assessed as effect on crossing cells count at 2 uM incubated for 24 to 72 hrs by wound healing assay; assay type: functional; settings: Homo sapiens, time 24-72 hrs
# [41] = test system: HREC; assay: as §12; assay type: functional; settings: Homo sapiens; procedure, shortened: as §13
# [42] = test system: HREC; assay: Effect on cell migration of in HREC at 2 uM incubated for 24 to 72 hrs by wound healing assay; assay type: functional; settings: Homo sapiens, time 24-72 hrs
# Chain of Sigma non-opioid intracellular receptor 1 (Q60492 whole entry): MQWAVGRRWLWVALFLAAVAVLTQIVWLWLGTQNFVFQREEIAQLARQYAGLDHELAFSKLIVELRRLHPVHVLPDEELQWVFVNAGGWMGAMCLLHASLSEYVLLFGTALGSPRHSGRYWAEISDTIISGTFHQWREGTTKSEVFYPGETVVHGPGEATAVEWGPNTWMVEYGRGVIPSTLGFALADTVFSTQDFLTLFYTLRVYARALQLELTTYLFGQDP
# Chain of D(3) dopamine receptor (P19020 whole entry): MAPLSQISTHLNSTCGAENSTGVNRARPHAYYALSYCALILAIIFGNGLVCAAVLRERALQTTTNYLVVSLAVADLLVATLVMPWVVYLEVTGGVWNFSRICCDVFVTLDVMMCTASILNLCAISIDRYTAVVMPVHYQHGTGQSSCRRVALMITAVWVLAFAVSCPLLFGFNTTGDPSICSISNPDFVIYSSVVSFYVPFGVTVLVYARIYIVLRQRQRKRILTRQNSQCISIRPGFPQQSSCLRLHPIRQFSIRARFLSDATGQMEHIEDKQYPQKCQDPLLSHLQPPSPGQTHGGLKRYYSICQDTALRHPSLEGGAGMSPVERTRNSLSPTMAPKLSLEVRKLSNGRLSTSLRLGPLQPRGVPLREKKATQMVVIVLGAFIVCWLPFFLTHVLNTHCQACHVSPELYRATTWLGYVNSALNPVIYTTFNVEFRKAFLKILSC
# Chain of D(2) dopamine receptor (P61169 whole entry): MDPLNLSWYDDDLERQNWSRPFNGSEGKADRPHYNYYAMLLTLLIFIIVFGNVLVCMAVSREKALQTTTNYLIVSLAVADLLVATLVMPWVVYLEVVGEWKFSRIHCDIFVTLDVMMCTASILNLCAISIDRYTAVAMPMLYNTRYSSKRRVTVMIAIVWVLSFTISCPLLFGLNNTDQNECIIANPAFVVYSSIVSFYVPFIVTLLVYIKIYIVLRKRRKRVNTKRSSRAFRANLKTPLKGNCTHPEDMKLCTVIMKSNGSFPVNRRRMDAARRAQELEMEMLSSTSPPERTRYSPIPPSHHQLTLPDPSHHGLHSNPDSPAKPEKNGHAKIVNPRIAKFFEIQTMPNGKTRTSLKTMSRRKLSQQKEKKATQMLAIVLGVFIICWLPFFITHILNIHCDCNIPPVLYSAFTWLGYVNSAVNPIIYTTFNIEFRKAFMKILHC
compound,measurement,setting,value
CCCC(CCC)C(=O)OC(CCCN1CCC(O)(c2ccc(Cl)cc2)CC1)c1ccc(F)cc1 (racemic),Activity,[1],Active
same,Activity,[2],28%
same,half-life,[3],129 h
same,pKi,[4],< 5.30
same,Activity,[5],inactive
same,solubility at 1 h,[6],1400 µg/mL
same,Activity,[7],28%
same,Activity,[8],inactive
same,pIC50,[9],5.00
same,IC50,[9],10.1 µM
same,Activity,[10],55%
same,pIC50,[11],4.97
same,IC50,[11],10.6 µM
same,pKi,[12],6.91
same,Activity,[13],Active
same,pKi,[14],< 5.30
same,pIC50,[15],4.98
same,IC50,[15],10.5 µM
same,Activity,[16],32%
same,pIC50,[17],4.95
same,IC50,[17],11.1 µM
same,Activity,[18],18%
same,inhibition,[19],inactive
same,Activity,[20],52%
same,Stabilty,[21],Unstable
same,half-life,[22],134 h
same,Activity,[23],inactive
same,Activity,[24],inactive
same,Activity,[25],25%
same,Activity,[26],67%
same,pKi,[27],7.89
same,Activity,[28],30%
same,Activity,[29],24%
same,Stabilty,[30],Stable
OC(CCCN1CCC(O)(c2ccc(Cl)cc2)CC1)c1ccc(F)cc1 (racemic) [HYDROXYHALOPERIDOL],Activity,[8],inactive
same,pIC50,[9],4.16
same,IC50,[9],68.7 µM
same,Activity,[31],inactive
same,pIC50,[11],4.25
same,IC50,[11],56.6 µM
same,pKi,[12],8.62
same,pKi,[14],5.99
same,pIC50,[15],< 3.70
same,Activity,[32],inactive
same,pIC50,[17],3.89
same,IC50,[17],128 µM
same,Activity,[33],inactive
same,Activity,[34],29%
same,Activity,[35],<50%
same,Activity,[36],inactive
same,Activity,[37],inactive
same,Activity,[38],inactive
same,Activity,[39],Tde
O=C(CCCN1CCC(O)(c2ccc(Cl)cc2)CC1)c1ccc(F)cc1 [HALOPERIDOL],pIC50,[11],5.64
same,IC50,[11],2.29 µM
same,Activity,[40],inactive
same,Activity,[41],inactive
same,Activity,[42],inactive
CCCC(CCC)C(=O)O [VALPROIC ACID],Activity,[8],inactive
same,pIC50,[9],2.86
same,IC50,[9],1390 µM
same,Activity,[31],inactive
same,pIC50,[11],2.83
same,IC50,[11],1480 µM
same,pKi,[12],< 5.00
same,pIC50,[15],2.91
same,IC50,[15],1220 µM
same,Activity,[32],inactive
same,pIC50,[17],2.84
same,IC50,[17],1450 µM
same,Activity,[33],inactive
same,pKi,[27],< 5.00
same,Activity,[37],inactive
